Assay results reported in ChEMBL document CHEMBL1137151, “Novel factor Xa inhibitors based on a 2-carboxyindole scaffold: SAR of P4 substituents in combination with a neutral P1 ligand” (Bioorg Med Chem Lett, 2004).

Key:
Prothrombin [1] = target: T1, Prothrombin (Homo sapiens, UniProt P00734); assay: Concentration required to double plasma clotting prothrombin time; format: functional, cell-free
Summary of the method: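 Standard plasma coagulation assays, APTT and PT respectively. The value is the inhibitor concentration that doubles plasma clotting time.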

Prothrombin [2] = target: T1, Prothrombin; assay: Inhibitory concentration in dilute prothrombin time assay; format: functional
Summary of the method: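 Dilute prothrombin time assay, run as PT with diluted thromboplastin reagent. The value is the inhibitor concentration giving 50% inhibition of dPT.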

Coagulation factor X = Coagulation factor X (Homo sapiens, UniProt P00742); assay: Inhibitory activity against serine protease factor Xa
Chain of Coagulation factor X (P00742 41-179 limits assumed): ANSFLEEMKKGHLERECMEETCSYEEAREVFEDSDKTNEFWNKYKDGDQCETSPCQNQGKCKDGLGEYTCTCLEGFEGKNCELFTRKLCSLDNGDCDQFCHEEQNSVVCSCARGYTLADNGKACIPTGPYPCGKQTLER
Chain of Coagulation factor X (P00742 235-488 limits assumed): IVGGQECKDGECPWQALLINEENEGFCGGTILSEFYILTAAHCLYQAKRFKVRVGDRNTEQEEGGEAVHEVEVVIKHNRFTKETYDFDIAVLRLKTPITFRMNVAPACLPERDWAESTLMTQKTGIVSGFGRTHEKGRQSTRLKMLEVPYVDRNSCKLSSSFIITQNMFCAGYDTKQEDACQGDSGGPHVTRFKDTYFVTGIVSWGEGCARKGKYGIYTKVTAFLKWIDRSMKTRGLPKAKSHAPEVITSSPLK

Trypsin = Trypsin (Homo sapiens, UniProt P07477+P07478+P35030); assay: Inhibitory activity against coagulation factor trypsin; format: protein assay
[3] = target: Tissue-type plasminogen activator (Homo sapiens, UniProt P00750); assay: Inhibitory activity against human tissue plasminogen activator
Chain of Tissue-type plasminogen activator (P00750 whole entry): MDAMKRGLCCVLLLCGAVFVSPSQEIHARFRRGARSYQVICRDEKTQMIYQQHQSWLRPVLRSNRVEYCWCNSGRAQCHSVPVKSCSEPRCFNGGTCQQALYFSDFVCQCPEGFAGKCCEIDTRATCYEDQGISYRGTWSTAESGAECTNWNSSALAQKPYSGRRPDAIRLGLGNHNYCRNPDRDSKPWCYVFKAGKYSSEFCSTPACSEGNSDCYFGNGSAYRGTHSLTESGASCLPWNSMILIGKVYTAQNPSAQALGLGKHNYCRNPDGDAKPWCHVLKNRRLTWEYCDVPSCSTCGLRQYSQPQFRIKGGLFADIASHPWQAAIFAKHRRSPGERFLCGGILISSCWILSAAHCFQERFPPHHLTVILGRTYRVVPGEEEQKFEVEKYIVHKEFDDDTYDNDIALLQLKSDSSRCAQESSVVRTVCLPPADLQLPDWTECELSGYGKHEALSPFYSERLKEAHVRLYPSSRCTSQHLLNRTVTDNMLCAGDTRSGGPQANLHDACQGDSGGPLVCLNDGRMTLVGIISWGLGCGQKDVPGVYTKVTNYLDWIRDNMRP

Prothrombin [4] = target: T1, Prothrombin; assay: Inhibitory activity against coagulation factor II (thrombin)

Compound	Concentration (Prothrombin [1]) [µM]	IC50 (Prothrombin [2]) [µM]	Ki (Coagulation factor X) [µM]	Ki (Trypsin) [µM]	Ki [3] [µM]	Ki (Prothrombin [4]) [µM]
CC(C)N1CCC(CNC(=O)c2cc3ccccc3n2Cc2cc(-c3ccc(Cl)s3)on2)CC1	–	–	0.161	–	–	–
CS(=O)(=O)N1CCC(NC(=O)c2cc3ccccc3n2Cc2cc(-c3ccc(Cl)s3)on2)CC1	–	–	0.125	–	–	–
CC(C)CN1CC(NC(=O)c2cc3ccccc3n2Cc2cc(-c3ccc(Cl)s3)on2)C1	–	–	0.345	–	–	–
O=C(c1cc2ccccc2n1Cc1cc(-c2ccc(Cl)s2)on1)N1CCC(Oc2ccncc2)CC1	–	–	2.9	–	–	–
CC(C)N1CC(NC(=O)c2cc3ccccc3n2Cc2cc(-c3ccc(Cl)s3)on2)C1	–	–	0.225	–	–	–
O=C(NC1CCN(c2ccncc2)CC1)c1cc2ccccc2n1Cc1cc(-c2ccc(Cl)s2)on1	6.04	0.23	–	> 100	> 100	> 10
O=C(NC1CN(c2ccncc2)C1)c1cc2ccccc2n1Cc1cc(-c2ccc(Cl)s2)on1	6.2	0.37	0.012	> 100	> 100	> 10
O=C(c1cc2ccccc2n1Cc1cc(-c2ccc(Cl)s2)on1)N1CCC(Nc2ccncc2)CC1	5.78	0.19	–	> 100	64	3.16
CC(C)N1CC[C@@H](NC(=O)c2cc3ccccc3n2Cc2cc(-c3ccc(Cl)s3)on2)C1	13.7	0.62	–	> 100	> 100	> 10
CC(C)N1CC(CNC(=O)c2cc3ccccc3n2Cc2cc(-c3ccc(Cl)s3)on2)C1	–	–	0.839	–	–	–

The remaining lines, values ahead:

Concentration (Prothrombin [1]) [µM]	IC50 (Prothrombin [2]) [µM]	Ki (Coagulation factor X) [µM]	Ki (Trypsin) [µM]	Ki [3] [µM]	Ki (Prothrombin [4]) [µM]	Compound
15.6	1.56	–	–	–	–	CCCN1CCC(NC(=O)c2cc3ccccc3n2Cc2cc(-c3ccc(Cl)s3)on2)CC1
5.41	0.42	–	> 100	> 100	2.76	CC(C)N1CCC(NC(=O)c2cc3ccccc3n2Cc2cc(-c3ccc(Cl)s3)on2)CC1
19.6	1.79	–	> 100	> 100	8.22	O=C(NC1CCN(C2CC2)CC1)c1cc2ccccc2n1Cc1cc(-c2ccc(Cl)s2)on1
–	–	0.106	–	–	–	O=C(NC1CCN(C2CCCCC2)CC1)c1cc2ccccc2n1Cc1cc(-c2ccc(Cl)s2)on1
30.7	1.55	–	> 100	> 100	> 10	CN1CCC(NC(=O)c2cc3ccccc3n2Cc2cc(-c3ccc(Cl)s3)on2)CC1
–	–	0.095	–	–	–	O=C(NC1CCN(C2CCOCC2)CC1)c1cc2ccccc2n1Cc1cc(-c2ccc(Cl)s2)on1
9.02	0.37	–	> 100	> 100	> 10	CCN1CCC(NC(=O)c2cc3ccccc3n2Cc2cc(-c3ccc(Cl)s3)on2)CC1
–	–	0.071	–	–	–	O=C(NC1CCN(C2CCCC2)CC1)c1cc2ccccc2n1Cc1cc(-c2ccc(Cl)s2)on1
